Experimental data taken from article PMC2292750 (PLoS Medicine, 2008).

Columns and labels:
[1] = test system: mouse PanINs and PDAC lesions, frozen sections; experiment: Binding of FITC-labeled phage to frozen mouse pancreas sections; conditions: 1 μM FITC-labeled phage, 1 h at 37 °C, fluorescence microscopy, n = 3
Method in brief: (§1)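 Frozen tissues (n = 3) were embedded in OCT, cut at 5 μm and arrayed on slides. Sections were incubated for 1 h at 37 °C with 1 μM FITC-labeled test phage or FITC-labeled control phage (no insert). They were then washed three times with PBS, fixed in 2% paraformaldehyde and imaged by fluorescence microscopy (40× objective).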

[2] = test system: human PDAC; experiment: Binding of FITC-labeled phage to frozen human PDAC sections; conditions: 1 μM FITC-labeled phage, 1 h at 37 °C, fluorescence microscopy
Method in brief: as §1

[3] = test system: mouse PDAC cells; format: cell-based; conditions: flow cytometry
Method in brief: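 Early-passage PDAC cells came from Kras/p53L/L mouse tumors; normal primary ductal cells came from wild-type mice. Phage (~1 × 10^12 PFU) were labeled with 0.25 mg/ml FITC for 1 h and PEG-purified. Cells were incubated with 1 μM (FITC) phage for 1 h at 37 °C, washed three times with DPBS and trypsinized. Mean fluorescence was read by flow cytometry at 10,000 cells/sample.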

[4] = molecular target: plectin-1 (Mus musculus, UniProt Q9QXS1); experiment: Competition experiment with anti-plectin-1 antibody; format: binding; conditions: coincubation of anti-plectin-1 antibody and FITC-labeled phage with mouse PDAC cells, 1 h at 37 °C, versus vehicle
[5] = test system: normal human ductal cells; format: cell-based; conditions: FITC-labeled phage 1 μM, 1 h at 37 °C, FACS
Method in brief: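 Normal human ductal cells were incubated with 1 μM (FITC) FITC-labeled test phage or an unrelated control phage clone (SNLHPSD) for 1 h at 37 °C. Cells were washed three times with DPBS, trypsinized and centrifuged, then read by flow cytometry at 10,000 cells/sample. Mean fluorescence served as relative uptake.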

Chain of plectin-1 (Q9QXS1 whole entry): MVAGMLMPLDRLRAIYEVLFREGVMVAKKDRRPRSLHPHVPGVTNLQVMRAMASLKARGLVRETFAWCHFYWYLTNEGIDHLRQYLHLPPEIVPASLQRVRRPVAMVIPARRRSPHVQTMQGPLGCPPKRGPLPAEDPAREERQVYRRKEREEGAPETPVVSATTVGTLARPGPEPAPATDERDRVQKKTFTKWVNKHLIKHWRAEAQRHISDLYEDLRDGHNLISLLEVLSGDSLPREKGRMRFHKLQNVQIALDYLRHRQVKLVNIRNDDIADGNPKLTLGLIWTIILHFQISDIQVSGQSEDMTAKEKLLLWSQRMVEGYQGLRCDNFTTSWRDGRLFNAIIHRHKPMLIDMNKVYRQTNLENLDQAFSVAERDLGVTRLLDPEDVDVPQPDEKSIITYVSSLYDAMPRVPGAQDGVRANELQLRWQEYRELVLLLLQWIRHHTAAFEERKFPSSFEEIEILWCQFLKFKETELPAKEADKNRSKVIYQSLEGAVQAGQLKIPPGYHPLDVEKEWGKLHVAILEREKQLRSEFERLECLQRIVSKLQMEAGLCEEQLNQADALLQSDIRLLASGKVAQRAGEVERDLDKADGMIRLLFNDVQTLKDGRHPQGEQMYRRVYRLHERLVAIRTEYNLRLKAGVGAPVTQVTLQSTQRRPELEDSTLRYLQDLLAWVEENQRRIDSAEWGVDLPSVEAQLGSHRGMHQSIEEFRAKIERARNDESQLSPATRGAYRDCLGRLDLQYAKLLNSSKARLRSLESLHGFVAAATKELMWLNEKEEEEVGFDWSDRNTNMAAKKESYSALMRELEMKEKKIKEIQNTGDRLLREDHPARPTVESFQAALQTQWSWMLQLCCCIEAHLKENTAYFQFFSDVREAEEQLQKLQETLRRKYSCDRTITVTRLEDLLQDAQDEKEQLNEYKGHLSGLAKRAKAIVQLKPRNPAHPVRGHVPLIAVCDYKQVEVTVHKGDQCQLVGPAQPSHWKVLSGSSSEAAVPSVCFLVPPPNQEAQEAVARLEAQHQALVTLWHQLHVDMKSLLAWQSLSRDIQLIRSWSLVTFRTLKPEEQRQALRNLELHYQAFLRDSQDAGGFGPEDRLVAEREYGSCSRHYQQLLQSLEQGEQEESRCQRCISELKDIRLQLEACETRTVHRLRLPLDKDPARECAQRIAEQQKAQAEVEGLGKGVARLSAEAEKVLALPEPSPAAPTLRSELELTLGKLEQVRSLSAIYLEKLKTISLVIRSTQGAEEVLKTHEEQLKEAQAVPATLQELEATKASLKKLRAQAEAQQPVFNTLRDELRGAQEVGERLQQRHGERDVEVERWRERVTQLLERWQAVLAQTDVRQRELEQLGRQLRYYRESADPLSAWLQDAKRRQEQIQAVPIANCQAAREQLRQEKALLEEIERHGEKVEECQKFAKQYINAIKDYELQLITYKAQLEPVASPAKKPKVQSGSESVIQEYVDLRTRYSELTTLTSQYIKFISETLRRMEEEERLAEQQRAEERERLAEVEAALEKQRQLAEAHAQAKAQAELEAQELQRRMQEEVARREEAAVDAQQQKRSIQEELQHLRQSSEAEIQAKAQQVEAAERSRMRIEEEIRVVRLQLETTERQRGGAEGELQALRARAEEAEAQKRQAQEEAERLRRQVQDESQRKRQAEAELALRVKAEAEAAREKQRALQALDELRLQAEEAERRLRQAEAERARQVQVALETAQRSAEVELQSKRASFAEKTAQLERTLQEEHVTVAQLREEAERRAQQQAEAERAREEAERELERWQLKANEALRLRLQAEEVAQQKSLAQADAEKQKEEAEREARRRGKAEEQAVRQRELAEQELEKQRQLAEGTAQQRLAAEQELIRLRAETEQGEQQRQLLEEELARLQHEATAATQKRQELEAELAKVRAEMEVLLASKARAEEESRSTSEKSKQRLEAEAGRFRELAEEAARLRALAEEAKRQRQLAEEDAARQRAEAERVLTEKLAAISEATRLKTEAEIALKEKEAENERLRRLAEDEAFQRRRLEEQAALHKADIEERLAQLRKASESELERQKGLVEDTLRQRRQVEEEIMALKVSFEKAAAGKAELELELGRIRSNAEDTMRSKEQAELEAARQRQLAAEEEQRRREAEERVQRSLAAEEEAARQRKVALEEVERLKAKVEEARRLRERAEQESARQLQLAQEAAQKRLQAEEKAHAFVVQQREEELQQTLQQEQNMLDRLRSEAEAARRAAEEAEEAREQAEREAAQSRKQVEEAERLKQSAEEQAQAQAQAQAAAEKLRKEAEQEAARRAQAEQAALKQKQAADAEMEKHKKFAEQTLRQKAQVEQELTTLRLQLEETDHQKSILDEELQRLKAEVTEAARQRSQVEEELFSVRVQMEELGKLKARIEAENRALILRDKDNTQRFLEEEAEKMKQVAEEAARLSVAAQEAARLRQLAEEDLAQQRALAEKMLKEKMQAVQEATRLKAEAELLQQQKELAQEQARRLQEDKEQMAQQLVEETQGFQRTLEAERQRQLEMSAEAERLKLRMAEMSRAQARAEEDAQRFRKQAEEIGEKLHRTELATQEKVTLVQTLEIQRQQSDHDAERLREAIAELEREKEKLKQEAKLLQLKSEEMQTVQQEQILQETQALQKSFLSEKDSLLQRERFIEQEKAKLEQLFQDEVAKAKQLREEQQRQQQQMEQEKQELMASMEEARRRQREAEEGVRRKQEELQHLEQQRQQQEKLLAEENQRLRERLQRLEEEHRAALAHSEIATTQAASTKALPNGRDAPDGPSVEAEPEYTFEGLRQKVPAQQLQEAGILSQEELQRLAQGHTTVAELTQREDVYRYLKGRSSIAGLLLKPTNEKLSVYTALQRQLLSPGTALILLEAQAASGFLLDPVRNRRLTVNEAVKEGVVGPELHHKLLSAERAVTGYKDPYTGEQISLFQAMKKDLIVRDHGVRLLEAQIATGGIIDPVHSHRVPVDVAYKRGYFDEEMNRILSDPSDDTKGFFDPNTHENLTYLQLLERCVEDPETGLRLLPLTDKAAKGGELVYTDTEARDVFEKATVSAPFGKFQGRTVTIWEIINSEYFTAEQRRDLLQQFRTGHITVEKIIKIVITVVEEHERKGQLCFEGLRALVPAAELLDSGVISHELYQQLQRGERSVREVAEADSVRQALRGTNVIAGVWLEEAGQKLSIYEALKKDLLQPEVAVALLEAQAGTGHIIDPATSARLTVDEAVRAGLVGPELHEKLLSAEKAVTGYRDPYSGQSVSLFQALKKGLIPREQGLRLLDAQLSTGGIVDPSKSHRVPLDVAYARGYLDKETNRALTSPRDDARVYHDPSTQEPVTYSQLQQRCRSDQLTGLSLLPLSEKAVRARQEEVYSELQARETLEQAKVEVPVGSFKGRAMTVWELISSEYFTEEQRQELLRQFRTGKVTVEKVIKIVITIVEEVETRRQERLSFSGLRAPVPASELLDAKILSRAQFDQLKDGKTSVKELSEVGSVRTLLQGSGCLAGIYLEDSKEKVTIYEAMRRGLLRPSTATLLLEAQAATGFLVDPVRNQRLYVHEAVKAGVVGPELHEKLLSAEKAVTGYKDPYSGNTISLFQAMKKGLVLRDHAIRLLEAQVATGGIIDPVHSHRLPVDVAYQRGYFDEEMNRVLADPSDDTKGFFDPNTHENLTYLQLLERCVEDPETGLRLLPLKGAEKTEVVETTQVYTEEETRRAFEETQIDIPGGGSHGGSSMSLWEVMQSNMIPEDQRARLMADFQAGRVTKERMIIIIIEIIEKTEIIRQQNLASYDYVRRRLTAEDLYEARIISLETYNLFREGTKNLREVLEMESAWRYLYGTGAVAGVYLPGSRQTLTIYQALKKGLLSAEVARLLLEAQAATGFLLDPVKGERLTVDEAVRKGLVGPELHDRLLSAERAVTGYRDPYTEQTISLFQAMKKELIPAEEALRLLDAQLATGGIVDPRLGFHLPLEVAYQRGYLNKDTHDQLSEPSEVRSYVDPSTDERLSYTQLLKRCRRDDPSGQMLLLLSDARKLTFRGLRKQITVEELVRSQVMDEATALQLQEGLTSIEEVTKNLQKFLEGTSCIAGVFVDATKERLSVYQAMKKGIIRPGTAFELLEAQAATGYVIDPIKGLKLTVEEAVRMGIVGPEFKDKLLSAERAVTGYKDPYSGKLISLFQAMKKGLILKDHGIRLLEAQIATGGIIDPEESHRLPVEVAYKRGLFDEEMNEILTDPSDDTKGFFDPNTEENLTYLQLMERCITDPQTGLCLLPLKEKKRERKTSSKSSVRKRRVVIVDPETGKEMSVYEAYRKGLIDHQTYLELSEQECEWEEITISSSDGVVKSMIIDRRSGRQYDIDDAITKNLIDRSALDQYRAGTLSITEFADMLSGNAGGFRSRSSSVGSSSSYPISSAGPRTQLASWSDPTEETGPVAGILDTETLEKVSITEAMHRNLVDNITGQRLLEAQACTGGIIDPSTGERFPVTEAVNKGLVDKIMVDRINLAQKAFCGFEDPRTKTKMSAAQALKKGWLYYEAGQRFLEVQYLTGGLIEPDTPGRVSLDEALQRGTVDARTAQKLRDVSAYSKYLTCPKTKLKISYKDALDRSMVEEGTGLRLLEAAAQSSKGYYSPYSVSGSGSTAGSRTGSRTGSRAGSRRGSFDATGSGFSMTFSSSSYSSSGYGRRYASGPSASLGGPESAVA

KTLLPTP [clone 27]
binding to PanINs and PDAC lesions on frozen sections [1]: prominent binding | detection of human PDAC on frozen sections [2]: able to specifically detect human PDAC | specificity for mouse PDAC cells over normal ductal cells ([3]; FITC-labeled phage, 1 μM (FITC), 1 h at 37 °C, mean fluorescence): 112 fold | abrogation of binding [4]: 96.9% | specificity (ratio of clone 27/unrelated clone mean fluorescence) [5]: 0.85

TMAPSIK [clone 15]
rank of affinity among fluorescein-labeled phage clones ([3]; mouse PDAC and normal ductal cells, unpublished data): second in affinity
